High-throughput results from PubChem BioAssay.
TAAR1 ag: human TAAR1 agonism; Q96RJ0; CHO RD-HGA16 TAAR1, Fluo-8 calcium fluorescence; vehicle wells 0%, saturating PEA agonist 100%; activation, % at 3 µM; hit rate 0.99% among 360,000; AID 624467;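 active means activation above the mean activation of all test compounds in the run plus 3 SD, cut at about 38% in these data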
Target sequence (Q96RJ0 whole entry, looked up): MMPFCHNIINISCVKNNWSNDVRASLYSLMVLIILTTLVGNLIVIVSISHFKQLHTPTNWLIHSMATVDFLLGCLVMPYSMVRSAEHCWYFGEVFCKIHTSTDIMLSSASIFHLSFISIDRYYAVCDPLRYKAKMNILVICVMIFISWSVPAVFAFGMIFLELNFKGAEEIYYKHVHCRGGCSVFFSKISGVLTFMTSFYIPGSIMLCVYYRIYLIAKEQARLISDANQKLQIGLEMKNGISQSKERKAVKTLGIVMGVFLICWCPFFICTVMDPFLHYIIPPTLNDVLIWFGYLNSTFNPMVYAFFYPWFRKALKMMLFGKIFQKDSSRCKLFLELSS
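Test system: RD-HGA16 (CHO) cells co-expressing Gα16 and hTAAR1 | Doses: Single dose, 3 µM | Schedule: 17-24 h seeding, 75 min 37 °C dye, 30 min RT | Evaluation: % activation from peak over basal fluorescence ratio, DMSO-to-PEA scaled | Technique: Kinetic Fluo-8 calcium fluorescence | Benchmarks: Low control DMSO, high control PEA (EC100)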
OX1R antag-1: OX1R (human) antagonism | O43613 | OX1R-expressing cells, FRET antagonist read-out | inhibition, % at 6.6 µM | hit rate 1.8% among 330,000 | AID 485270; in the data active means inhibition mostly above about 38%, no sharp cut-off; inactive means mostly below about 40%;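 further: 0% = agonist challenge alone and 100% = reference antagonist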
TAAR1 antagonist: human TAAR1 antagonism; Q96RJ0; CHO RD-HGA16 TAAR1, Fluo-8 calcium fluorescence, antagonist; inhibition, % at 3 µM; hit rate 1.5% among 360,000;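 active means inhibition above a per-plate cutoff, the mean inhibition of test compounds on that plate plus 3 SD, cut at about 49% in these data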;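 further: 0% = DMSO plus EC80 beta-PEA response and 100% = DMSO alone without agonist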
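Test system – hTAAR1-expressing CHO RD-HGA16 cells, Gα16-coupled · Reagent – β-PEA at EC80 concentration, post-compound challenge · Compound dosing – 3 µM, single point · Timing – 140 s kinetic read after compound, 140 s after agonist · Detection – Fluo-8 intracellular calcium dye fluorescence, real-time kinetic reads · Control set – DMSO and EC80 PEA controls · Repeats – n of 1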
OX1R antag-2: human HCRTR1 antagonism | O43613 | CHO/OX1R cells, Fluo-8 calcium fluorescence, orexin A | inhibition, % at 5 µM | hit rate 0.43% among 330,000;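 active means inhibition above its plate's threshold, mean inhibition of all tested compounds on the plate plus 3 SD, cut at about 37% in these data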;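 further: 0% = orexin A challenge wells and 100% = SB-334867-A antagonist wells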
GalR3 antag: human GalR3 antagonism | hit rate 0.44% among 360,000 | HEK293 GalR3-CNG cAMP membrane potential fluorescence; galR3 body fused to GalR1 C-terminus | inhibition, % at 3 µM | O60755;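 active means inhibition above the screen-wide average plus 3 SD, cut at about 13% in these data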;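 further: forskolin and galanin both at EC90 stimulate the cells; cAMP rise reported by CNG channel membrane potential dye signal; 0% = forskolin plus galanin with DMSO and 100% = forskolin alone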
Target sequence (O60755 1-299 limits assumed): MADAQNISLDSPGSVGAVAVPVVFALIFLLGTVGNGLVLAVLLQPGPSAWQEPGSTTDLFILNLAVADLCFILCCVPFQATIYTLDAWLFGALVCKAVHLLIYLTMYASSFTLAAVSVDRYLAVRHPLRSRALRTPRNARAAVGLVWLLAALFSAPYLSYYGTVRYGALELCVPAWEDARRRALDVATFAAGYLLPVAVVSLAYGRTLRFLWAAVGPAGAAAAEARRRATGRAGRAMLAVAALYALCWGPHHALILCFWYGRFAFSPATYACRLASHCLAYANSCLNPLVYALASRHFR
CHO parental Ca: counter-screen: ATP calcium response change in parental CHO cells; parental CHO-K1, ATP-induced calcium, Fluo-8 fluorescence; inhibition, % at 5.6 µM; hit rate 0.63% among 330,000; AID 463079;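 active means inhibition above that plate's mean sample inhibition plus 3 SD, cut at about 26% in these data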;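 further: 0% = ATP-challenged DMSO wells and 100% = DMSO wells without ATP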
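test system = CHO parental line | reagent = ATP stimulus | measured by = intracellular calcium via Fluo-8 no-wash fluorescent dye | control set = ATP and no-ATP DMSO wells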
The depositor's hits bear a star. Sampled rows, rich in hits. Any-hit rate of the full collection: about 4.3%.

Screening COc1ccc(/C=C\C(=O)O[C@@H]2C(O)C(O[C@@H]3OC(C)[C@H](O[C@@H]4OCC(O[C@H]5O[C@H](CO)[C@@H](O)C(O)C5O)C(O)C4O)C(O)C3O)[C@H](OC(=O)[C@]34CCC(C)(C)C[C@@H]3C3=CCC5[C@@]6(C)CC(O)C(O[C@@H]7OC(CO)C(O)[C@H](O)[C@H]7O)[C@@](C)(C(=O)O)C6CC[C@@]5(C)[C@]3(CO)CC4)O[C@H]2C)cc1 (stereo partly drawn) returned OX1R antag-1 4.0, OX1R antag-2 109.6* and CHO parental Ca 100.5*.
`CC(C)(C)c1ccc(OCCOc2ccc(C(C)(C)C)cc2NC=O)c(NC=O)c1` gave TAAR1 ag 6.4, OX1R antag-1 29.1, TAAR1 antagonist 43.2, OX1R antag-2 41.3*, GalR3 antag -11.9 and CHO parental Ca 69.3*.
`CCc1cc2c(nc1CC)CCCN2Cc1ccc(Br)cc1` gave TAAR1 ag -0.5, TAAR1 antagonist -2.1 and GalR3 antag -6.2.
Screening Cc1[nH]c2ccccc2c1/C=C/c1nc2ccccc2c(=O)n1CCO returned TAAR1 ag 12.8, OX1R antag-1 35.4, TAAR1 antagonist 50.8*, OX1R antag-2 -9.9, GalR3 antag -5.8 and CHO parental Ca 3.2.
CS(=O)(=O)c1ccc2nc(NC(=O)CS(=O)(=O)Cc3ccccc3)sc2c1 was read as TAAR1 ag 0.9, OX1R antag-1 71.5*, TAAR1 antagonist -14.2, OX1R antag-2 10.7, GalR3 antag -5.5 and CHO parental Ca -8.0.
CCOC(=O)c1sc(NC(=O)Nc2ccc(F)cc2)nc1C was read as TAAR1 ag 10.4, OX1R antag-1 36.7, TAAR1 antagonist 62.5*, OX1R antag-2 17.0, GalR3 antag -6.3 and CHO parental Ca 13.8.
Screening O=S(=O)(c1cccc(Br)c1)N1CCN(c2ccnc3cc(Cl)ccc23)CC1 returned TAAR1 ag 3.9, OX1R antag-1 18.5, TAAR1 antagonist 14.2, OX1R antag-2 -3.7, GalR3 antag -3.7 and CHO parental Ca 34.9*.
For CCCC(C(=O)Nc1ccc(S(=O)(=O)N2CCCC2)cc1)c1ccccc1 (stereo not drawn) the results were TAAR1 ag 41.2*, OX1R antag-1 -4.2, TAAR1 antagonist 25.9, OX1R antag-2 1.3, GalR3 antag -2.5 and CHO parental Ca -1.8.
For COc1ccc(NC(=O)C(C)Oc2ccc(/C(C)=N\O)cc2)cc1 (stereo not drawn) the results were TAAR1 ag 54.8*, OX1R antag-1 5.7, TAAR1 antagonist 5.6, OX1R antag-2 7.0, GalR3 antag -0.9 and CHO parental Ca 5.7.
CCN(CC)C(=O)c1ncn2c1c(=O)[nH]c1ccccc12 was read as TAAR1 ag 0.6, TAAR1 antagonist -7.5 and GalR3 antag -1.5.
COc1ccc(C(C(O)C(=O)c2c[nH]c3ccccc23)N2CCN(c3ccc(OC)cc3)CC2)cc1 (stereo not drawn) was read as TAAR1 ag 38.5*, OX1R antag-1 1.2, TAAR1 antagonist 8.7, OX1R antag-2 -5.2, GalR3 antag -5.2 and CHO parental Ca -8.1.
Screening COCCn1c(SCc2ccc(Cl)cc2)nc2c1c(=O)[nH]c(=O)n2C returned TAAR1 ag 1.8, OX1R antag-1 -1.1, TAAR1 antagonist -25.5, OX1R antag-2 -30.5, GalR3 antag -1.9 and CHO parental Ca -18.0.
Nc1ccn([C@@H]2O[C@H](C(=O)NCC(=O)N3CCOCC3)[C@@H](O)[C@H]2O)c(=O)n1 was read as TAAR1 ag -0.1, TAAR1 antagonist 6.6 and GalR3 antag -6.1.
`COCCCNC(=O)CN1C(=O)/C(=C/c2ccccc2)Sc2ccccc21` gave TAAR1 ag 3.0, OX1R antag-1 67.8*, TAAR1 antagonist 2.9, OX1R antag-2 -4.3, GalR3 antag -7.6 and CHO parental Ca 0.6.
`CC/C(=N\NC(=O)c1nnn(-c2nonc2N)c1-c1ccc2c(c1)OCO2)c1ccccc1` gave TAAR1 ag 11.8, OX1R antag-1 9.0, TAAR1 antagonist 10.3, OX1R antag-2 -9.4, GalR3 antag -7.5 and CHO parental Ca -4.8.
`Nc1c(O)cccc1C(=O)O` gave TAAR1 ag 0.8, OX1R antag-1 61.1*, TAAR1 antagonist 14.7, OX1R antag-2 3.6 and CHO parental Ca 1.2.
Screening O=C(Nc1cc(NC(=O)c2ccccc2F)ccc1Cl)c1ccccc1 returned TAAR1 ag 1.1, OX1R antag-1 5.0, TAAR1 antagonist 4.2, OX1R antag-2 -25.8, GalR3 antag -0.7 and CHO parental Ca -6.0.
Screening COC(=O)C(C)Sc1nc2c(c(=O)[nH]c(=O)n2C)n1CCCc1ccccc1 (stereo not drawn) returned TAAR1 ag 0.5, OX1R antag-1 14.3, TAAR1 antagonist 6.3, OX1R antag-2 -31.9, GalR3 antag 52.7* and CHO parental Ca -18.2.
Screening O=C(NCCOc1ccccc1)c1ccccc1Cl returned TAAR1 ag -0.2, OX1R antag-1 -7.8, TAAR1 antagonist -1.8, OX1R antag-2 -13.4, GalR3 antag -7.0 and CHO parental Ca 3.2.
For Cc1ccc(S(=O)(=O)NCCNc2ccc(Br)c(C)c2)cc1 the results were TAAR1 ag 6.2, OX1R antag-1 12.9, TAAR1 antagonist -5.6, OX1R antag-2 25.1, GalR3 antag -3.7 and CHO parental Ca 37.4*.
Screening COc1ccc(CN(C)C(=O)c2ccc(NS(=O)(=O)c3ccc(F)cc3)cc2)c(OC)c1 returned TAAR1 ag 1.8, OX1R antag-1 6.3, TAAR1 antagonist -10.1, OX1R antag-2 -6.3, GalR3 antag 5.1 and CHO parental Ca 1.4.
For O=C1Nc2ccc(Br)cc2C12NNc1ccccc1O2 (stereo not drawn) the results were TAAR1 ag 22.5, OX1R antag-1 33.6, TAAR1 antagonist 21.0, OX1R antag-2 60.3*, GalR3 antag -5.5 and CHO parental Ca 78.2*.
N#CC1(c2ccccc2)CCC(NCCc2ccccc2)CC1 (stereo not drawn) was read as TAAR1 ag 40.7*, OX1R antag-1 7.4, TAAR1 antagonist 8.6, OX1R antag-2 -56.5, GalR3 antag -13.8 and CHO parental Ca -10.5.
For COCCN(C(=O)c1ccc(C)c(S(=O)(=O)N2CCOCC2)c1)c1c(N)n(CC(C)C)c(=O)[nH]c1=O the results were TAAR1 ag 15.2, TAAR1 antagonist 18.6 and GalR3 antag -4.1.
Cc1ccc(CN(C)C(=O)COC(=O)CSc2ccc(C(N)=O)cc2[N+](=O)[O-])cc1 was read as TAAR1 ag 3.0, OX1R antag-1 57.7*, TAAR1 antagonist 1.1, OX1R antag-2 -24.5, GalR3 antag -3.4 and CHO parental Ca -9.8.
CC(=O)c1cccc(NC(=O)CSc2ccc(-c3sc(C)nc3C)nn2)c1 was read as TAAR1 ag 6.1, OX1R antag-1 10.5, TAAR1 antagonist 19.7, OX1R antag-2 -16.4, GalR3 antag -2.7 and CHO parental Ca -19.6.
Screening Cc1nc(NC(=O)c2cc3c(s2)CCCCC3)sc1C(=O)N(C)C returned TAAR1 ag 7.2, OX1R antag-1 31.9, TAAR1 antagonist -3.8, OX1R antag-2 1.8, GalR3 antag -3.8 and CHO parental Ca -29.4.
`COc1cccc(NC(=O)Cc2nnc(SCC(=O)NC3CCCC3)n2C)c1` gave TAAR1 ag 7.3, OX1R antag-1 -0.5, TAAR1 antagonist -23.2, OX1R antag-2 -1.5, GalR3 antag -8.9 and CHO parental Ca -8.2.
O=C(Nc1cccc(S(=O)(=O)N2CCOCC2)c1)c1cc(S(=O)(=O)N2CCOCC2)c(Cl)cc1Cl was read as TAAR1 ag 32.0, TAAR1 antagonist 76.2* and GalR3 antag 0.1.
COc1ccccc1N1CCN(C(=O)C2CCN(S(=O)(=O)c3ccc4c(c3)CC(C)N4C(=O)C3CC3)CC2)CC1 (stereo not drawn) was read as TAAR1 ag 13.0, OX1R antag-1 11.2, TAAR1 antagonist 56.9*, OX1R antag-2 -32.6, GalR3 antag -3.2 and CHO parental Ca -17.9.
